Measurements reported in ChEMBL document CHEMBL1687827, “Profiling the Aspergillus fumigatus proteome in response to caspofungin” (2011).
Active and inactive are the calls of the source. The rule behind the calls is not given here.

Experiments:
Aspergillus fumigatus [1] = experiment: Induction of change in IgE-binding gene expression in drug-susceptible Aspergillus fumigatus KU80 delta-akuB at 0.12 ug/ml after 48 hrs in YPD medium by microarray analysis relative to control; type: functional
Outline: (§1)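 Mycelia grown in YPD ± 0.12 μg/ml caspofungin (1 × 10⁵ conidia/ml, 37°C, shaking) and harvested at 24 or 48 h. Total RNA extracted, DNase-treated and quality-checked; 2 μg labelled per TIGR SOP M007 and hybridized to whole-genome arrays. Three independent experiments with dye flip (6 replicates); drug vs untreated fold change.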

Aspergillus fumigatus [2] = experiment: Induction of change in 60s ribosomal protein yl17-b protein level in iTRAQ114 labelled secreted fraction of drug-susceptible Aspergillus fumigatus KU80 delta-akuB at 0.12 ug/ml after 24 hrs in YPD medium by MS (MS/MS) analysis relative to control; type: functional
Outline: (§2)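 Conidia at 1 × 10⁵/ml grown shaking at 37°C in YPD with or without 0.12 μg/ml caspofungin; mycelia filtered at 24 or 48 h. Secreted fraction taken from the filtrate; cell wall/plasma membrane pellet recovered after French-press lysis and a 5,000 × g spin. Proteins trypsin-digested and iTRAQ-labelled, drug vs no-drug channels at each time, then 2D LC-MS/MS. Protein ratio is the median of ratios from uniquely assigned peptides after median normalization.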

Aspergillus fumigatus [3] = experiment: Induction of change in 60s ribosomal protein yl6 protein level in iTRAQ114 labelled secreted fraction of drug-susceptible Aspergillus fumigatus KU80 delta-akuB at 0.12 ug/ml after 24 hrs in YPD medium by MS (MS/MS) analysis relative to control; type: functional; outline: as §2
Aspergillus fumigatus [4] = experiment: Induction of change in cytosolic small ribosomal subunit S15, putative protein level in iTRAQ114 labelled secreted fraction of drug-susceptible Aspergillus fumigatus KU80 delta-akuB at 0.12 ug/ml after 24 hrs in YPD medium by MS (MS/MS) analysis relative to control; type: functional; outline: as §2
Aspergillus fumigatus [5] = experiment: Induction of change in stearic acid desaturase (SdeA), putative gene expression in drug-susceptible Aspergillus fumigatus KU80 delta-akuB at 0.12 ug/ml after 24 hrs in YPD medium by microarray analysis relative to control; type: functional
Outline: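 Mycelia grown from 1 × 10⁵ conidia/ml in YPD at 37°C, 225 rpm, with or without 0.12 μg/ml caspofungin. Total RNA extracted, DNase-treated; 2 μg labelled per TIGR SOP M007 for whole-genome array hybridization. Three independent experiments with dye flip (6 replicates); >2-fold change deemed significant.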

Aspergillus fumigatus [6] = experiment: Induction of change in Ribosomal L28e protein family protein level in iTRAQ114 labelled secreted fraction of drug-susceptible Aspergillus fumigatus KU80 delta-akuB at 0.12 ug/ml after 24 hrs in YPD medium by MS (MS/MS) analysis relative to control; type: functional; outline: as §2
Aspergillus fumigatus [7] = experiment: Induction of change in citrate synthase, eukaryotic protein level in iTRAQ-116 labelled secreted fraction of drug-susceptible Aspergillus fumigatus KU80 delta-akuB at 0.12 ug/ml after 48 hrs in YPD medium by MS (MS/MS) analysis relative to control; type: functional; outline: as §2
Aspergillus fumigatus [8] = experiment: Induction of change in 60s ribosomal protein L24, putative protein level in iTRAQ114 labelled cell wall fraction of drug-susceptible Aspergillus fumigatus KU80 delta-akuB at 0.12 ug/ml after 24 hrs in YPD medium by MS (MS/MS) analysis relative to control; type: functional; outline: as §2
Aspergillus fumigatus [9] = experiment: Induction of change in hypothetical gene locus AFUA_4G11270 expression in drug-susceptible Aspergillus fumigatus KU80 delta-akuB at 0.12 ug/ml after 48 hrs in YPD medium by microarray analysis relative to control; type: functional; outline: as §1
Aspergillus fumigatus [10] = experiment: Antifungal activity against drug-resistant Aspergillus fumigatus EMFR-S678P assessed as reduction in colony size at 0.12 ug/ml; type: functional, organism-based
Aspergillus fumigatus [11] = experiment: Induction of change in cytochrome c protein level in iTRAQ114 labelled secreted fraction of drug-resistant Aspergillus fumigatus EMFR-S678P at 0.12 ug/ml after 24 hrs in YPD medium by MS (MS/MS) analysis relative to control; type: functional
Outline: (§3)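 Conidia at 1 × 10⁵/ml were grown at 37°C, shaking at 225 rpm, in YPD with or without 0.12 μg/ml caspofungin for 24 or 48 h. The culture filtrate was kept as the secreted fraction. Mycelia were lysed by French press in HEPES/glycerol/EDTA/PMSF/DTT buffer, and the 5,000 × g pellet was washed to give CW/PM. Proteins were reduced, alkylated and trypsin-digested at 37°C overnight, then iTRAQ-labelled and run by 2D LC-MS/MS. Ratios are the median of unique-peptide ratios, median-normalized, versus the no-drug control.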

Aspergillus fumigatus [12] = experiment: Induction of change in peptidyl-prolyl cis-trans isomerase protein level in iTRAQ-118 labelled cell wall fraction of drug-resistant Aspergillus fumigatus EMFR-S678P at 0.12 ug/ml after 24 hrs in YPD medium by MS (MS/MS) analysis relative to control; type: functional; outline: as §3
Aspergillus fumigatus [13] = experiment: Induction of change in glucosamine-fructose-6-phosphate aminotransferase protein level in iTRAQ-118 labelled cell wall fraction of drug-resistant Aspergillus fumigatus EMFR-S678P at 0.12 ug/ml after 24 hrs in YPD medium by MS (MS/MS) analysis relative to control; type: functional, organism-based; outline: as §3
Aspergillus fumigatus [14] = experiment: Induction of change in nascent polypeptide-associated complex (NAC) subunit, putative protein level in iTRAQ-116 labelled secreted fraction of drug-resistant Aspergillus fumigatus EMFR-S678P at 0.12 ug/ml after 48 hrs in YPD medium by MS (MS/MS) analysis relative to control; type: functional, organism-based; outline: as §3
Aspergillus fumigatus [15] = experiment: Induction of change in alanine aminotransferase, putative protein level in iTRAQ-116 labelled secreted fraction of drug-resistant Aspergillus fumigatus EMFR-S678P at 0.12 ug/ml after 48 hrs in YPD medium by MS (MS/MS) analysis relative to control; type: functional, organism-based; outline: as §3
Aspergillus fumigatus [16] = experiment: Induction of change in GNAT family acetyltransferase, putative protein level in iTRAQ-116 labelled secreted fraction of drug-resistant Aspergillus fumigatus EMFR-S678P at 0.12 ug/ml after 48 hrs in YPD medium by MS (MS/MS) analysis relative to control; type: functional; outline: as §3
Aspergillus fumigatus [17] = experiment: Induction of change in BYS1 domain protein, putative protein level in iTRAQ-118 labelled cell wall fraction of drug-susceptible Aspergillus fumigatus KU80 delta-akuB at 0.12 ug/ml after 24 hrs in YPD medium by MS (MS/MS) analysis relative to control; type: functional; outline: as §2
Aspergillus fumigatus [18] = experiment: Induction of change in transcriptional repressor TupA/RocA, putative protein level in iTRAQ-118 labelled cell wall fraction of drug-susceptible Aspergillus fumigatus KU80 delta-akuB at 0.12 ug/ml after 24 hrs in YPD medium by MS (MS/MS) analysis relative to control; type: functional
Outline: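 Conidia (1 × 10⁵/ml) grown in YPD, 37°C, 225 rpm, ± 0.12 μg/ml caspofungin; filtrate taken as secreted fraction, French-press lysate 5,000 × g pellet as cell wall/plasma membrane. Trypsin digests 8-plex iTRAQ-labelled (drug-free channels as references), pooled, 2D-chromatography, MS/MS. Median-normalized; protein ratio = median of unique-peptide ratios, log2 normalized.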

## CC[C@H](C)C[C@H](C)CCCCCCCCC(=O)N[C@H]1C[C@@H](O)[C@@H](NCCN)NC(=O)[C@@H]2[C@@H](O)CCN2C(=O)[C@H]([C@H](O)CCN)NC(=O)[C@H]([C@H](O)[C@@H](O)c2ccc(O)cc2)NC(=O)[C@@H]2C[C@@H](O)CN2C(=O)[C@H]([C@@H](C)O)NC1=O [CASPOFUNGIN]
Aspergillus fumigatus [1]
  fold change (FC): 7.6
Aspergillus fumigatus [2]
  fold change (FC): -1
Aspergillus fumigatus [3]
  fold change (FC): 1.1
Aspergillus fumigatus [4]
  fold change (FC): -1
Aspergillus fumigatus [5]
  fold change (FC): -4.6
Aspergillus fumigatus [6]
  fold change (FC): -1.6
Aspergillus fumigatus [7]
  fold change (FC): -1.6
Aspergillus fumigatus [8]
  fold change (FC): 1.5
Aspergillus fumigatus [9]
  fold change (FC): 3.7
Aspergillus fumigatus [10]
  Activity: Active
Aspergillus fumigatus [11]
  fold change (FC): -1.07
Aspergillus fumigatus [12]
  fold change (FC): -1.15
Aspergillus fumigatus [13]
  Activity: inactive
Aspergillus fumigatus [14]
  Activity: inactive
Aspergillus fumigatus [15]
  Activity: inactive
Aspergillus fumigatus [16]
  fold change (FC): -1.07
Aspergillus fumigatus [17]
  fold change (FC): -2.3
Aspergillus fumigatus [18]
  fold change (FC): -2.1
